OX1R antag-1: antagonists of human orexin 1 receptor; O43613; CHO/OX1R cells, Fluo-8 calcium fluorescence, orexin A; inhibition, % at 5 µM; 330,000 tested, 0.43% active;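 active = inhibition above its plate's threshold, mean inhibition of all tested compounds on the plate plus 3 SD, cut at about 37% in these data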;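 also: 0% = orexin A challenge wells and 100% = SB-334867-A antagonist wells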
MPTP inh: permeability transition pore inhibition; isolated mouse mitochondria, Ca2+ swelling absorbance, 30 min; 360,000 tested, 1.4% active; inhibition, % at 10 µM;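 active = inhibition of 50% or more, scaled per plate between neutral and stimulator controls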;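 also: 0% = DMSO wells given calcium and 100% = 1 mM EGTA wells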
GPR7 antag: blocks human GPR7 receptor signaling | AID 1861 | P48145 | 290,000 tested, 1.1% active | inhibition, % at 4.4 µM | GPR7-expressing cells, fluorescence antagonist assay; in the data active = inhibition above about 16%, passing the limit was not always enough;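 also: cells stimulated with the agonist NPW; 0% = agonist with vehicle and 100% = vehicle without agonist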
Target sequence (P48145 whole entry, looked up): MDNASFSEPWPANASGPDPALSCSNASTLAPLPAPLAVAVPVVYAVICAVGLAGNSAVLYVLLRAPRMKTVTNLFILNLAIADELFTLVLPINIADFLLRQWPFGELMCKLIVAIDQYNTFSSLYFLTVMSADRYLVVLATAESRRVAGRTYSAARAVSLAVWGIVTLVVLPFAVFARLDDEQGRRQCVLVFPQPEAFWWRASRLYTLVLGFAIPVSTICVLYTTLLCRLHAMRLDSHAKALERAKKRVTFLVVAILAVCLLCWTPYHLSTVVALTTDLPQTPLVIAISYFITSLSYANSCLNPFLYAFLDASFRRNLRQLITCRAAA
OX1R antag-2: blocks the human orexin 1 receptor; OX1R-expressing cells, FRET antagonist read-out; O43613; AID 485270; 330,000 tested, 1.8% active; inhibition, % at 6.6 µM; in the data active = inhibition mostly above about 38%, no sharp cut-off; inactive = mostly below about 40%;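 also: 0% = agonist challenge alone and 100% = reference antagonist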
CHO parental Ca: counter-screen for OX1R antagonists: effect in parental CHO cells | parental CHO-K1, ATP-induced calcium, Fluo-8 fluorescence | inhibition, % at 5.6 µM | 330,000 tested, 0.63% active | AID 463079;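 active = inhibition above that plate's mean sample inhibition plus 3 SD, cut at about 26% in these data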;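 also: 0% = ATP-challenged DMSO wells and 100% = DMSO wells without ATP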
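test system = CHO parental line | reagent = ATP stimulus | measured by = intracellular calcium via Fluo-8 no-wash fluorescent dye | control set = ATP and no-ATP DMSO wells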
OX1R HTRF confirm: OX1R (human) antagonism, HTRF confirmed | AID 492964 | OX1R-expressing cells, HTRF antagonist assay | inhibition, % at 6.6 µM | 1,800 tested, 49% active | shares compounds with OX1R antag-2; in the data active = inhibition above about 55%;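 also: CHO cells expressing OX1R stimulated with orexin A at about EC80; 0% = agonist challenge alone and 100% = reference antagonist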
CHO-K1 HTRF: counter-screen for OX1R antagonists: effect in parental CHO-K1 cells. shares compounds with OX1R antag-2. HTRF counterscreen. inhibition, % at 6.6 µM. 1,800 tested, 48% active. AID 493232; in the data active = inhibition above about 17%;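 also: 0% = agonist challenge with vehicle and 100% = vehicle alone without agonist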
Numbers without * were called inactive; / = no result shown. In the library only some 3.8% were active in any assay of this set; here they are far more common.

SMILES	OX1R antag-1	MPTP inh	GPR7 antag	OX1R antag-2	CHO parental Ca	OX1R HTRF confirm	CHO-K1 HTRF
CC1CCc2nc(NC(=O)CSc3nc4ccccc4o3)sc2C1 (configuration not stated)	-26.7	15.1	-2.8	89.1*	3.8	31.1	9.8
COc1ccc(-c2nn3c(-c4ccccc4)nnc3s2)cc1	19.6	9.1	-8.2	87.0*	-7.3	88.1*	13.2
CCn1cc(CN(C)C(=O)/C=C/c2ccc([N+](=O)[O-])cc2)c(C)n1	-0.3	0.1	-2.6	92.0*	-3.0	34.9	35.1*
COc1cc(/C=N/NC(N)=O)cc([N+](=O)[O-])c1O	3.0	-0.5	-6.8	91.0*	-4.1	55.4*	62.3*
NS(=O)(=O)c1ccc(O)c(NC(=O)c2ccc([N+](=O)[O-])cc2)c1	-12.1	-0.1	-6.2	91.7*	-2.4	41.0	46.9*
Cc1nc2[nH]onc2c2nccc(=O)c12	-20.6	-0.4	-6.5	120.5*	-3.6	32.0	38.3*
O=S(=O)(c1ccccc1)N1CCN(c2ncnc3sc(-c4ccccc4)cc23)CC1	/	40.1	-8.1	/	/	/	/
CC(=O)OCCNc1cc(N2CCN(C)CC2)c2noc3c2c1C(=O)c1ccccc1-3	/	4.7	0.5	/	/	/	/
COc1cccc(/C=C/C(=O)OCC(=O)NCCC2=CCCCC2)c1	-41.2	0.8	-11.1	14.6	-16.2	/	/
CS(=O)(=O)NNC(=O)C1Cc2c(ccc3ccccc23)O1 (configuration not stated)	-7.5	0.4	-10.2	13.3	-1.3	/	/
O=C1c2cc(S(=O)(=O)NCCO)ccc2-c2ccc(S(=O)(=O)NCCO)cc21	-2.9	-0.2	0.6	79.4*	0.9	61.4*	63.9*
CC(C)(C)C(=O)COC(=O)c1ccc(N)c([N+](=O)[O-])c1	-0.6	-1.3	-9.7	19.3	-6.2	/	/
Cc1ccc(S(=O)(=O)NC(=O)C2(C)CCN2C(=O)c2cccc(F)c2)cc1 (configuration not stated)	/	0.4	/	/	/	/	/
COc1ccc(Br)cc1/C=C/C(=O)Nc1ccc(C)cc1	-9.6	14.1	-9.1	94.6*	-25.7	68.5*	21.6*
COc1cc2ncc(S(=O)(=O)c3ccccc3)c(N3CCCC(C)C3)c2cc1OC (configuration not stated)	-13.5	0.0	-18.7	26.8	16.4	/	/
O=C(NCCN1CCOCC1)c1cc([N+](=O)[O-])cc([N+](=O)[O-])c1	-6.2	-1.7	-14.2	78.3*	-10.6	49.8	71.9*
COc1cc(/C=N/NC(=O)c2sc3nc(C)cc(C)c3c2N)ccc1O	25.9	2.0	-2.2	99.7*	-10.8	97.7*	24.6*
Cc1cc(N2CCN(C(c3ccccc3)c3ccccc3)CC2)n2ncnc2n1	-22.8	1.5	-6.8	4.9	-6.8	/	/
Cc1ccc(/C=c2\sc3n(c2=O)CN(c2cccc(Br)c2)CN=3)o1	-6.8	-0.9	-1.1	80.4*	0.3	18.1	12.5
CCCc1cc(=O)oc2c(CN3CCCC3)c(O)ccc12	-23.7	1.0	-3.2	94.4*	-14.1	14.5	1.4
C=CCn1c(=N)c(C#N)cc2c(=O)n3ccccc3nc21	-8.6	-0.6	-12.2	101.9*	-1.6	54.7*	77.7*
OCCC1CN(Cc2cccc3nonc23)CCN1C1CCCCC1 (configuration not stated)	-14.5	-0.9	-1.1	23.8	-7.9	/	/
CCOc1ccc(NC(=O)[C@H](Cc2ccccc2)NC(=O)C2CCNCC2)cc1	-3.7	-0.2	3.1	23.5	-9.8	/	/
Cc1ccc(NC(=O)CSCC(=O)NC2=NCCS2)cc1	-9.7	-0.4	/	7.7	-5.8	/	/
Cc1cc(C(=O)Nc2cccc3cccnc23)ccc1[N+](=O)[O-]	11.3	1.1	6.3	79.7*	-28.3	56.5*	8.6
SMILES	OX1R antag-1	MPTP inh	GPR7 antag	OX1R antag-2	CHO parental Ca	OX1R HTRF confirm	CHO-K1 HTRF
Cc1ccc(S(=O)(=O)Nc2c(O)ccc3ccccc23)cc1	-13.4	8.9	/	46.9	-34.3	/	/
Cc1[nH]c2ccccc2c1/C=C/c1nc2ccccc2c(=O)[nH]1	-24.6	4.1	-6.3	86.8*	3.0	74.9*	12.2
Cc1ccc(S(=O)(=O)NCCOc2nc(N(C)C)nc(N(C)C)n2)cc1	11.3	-0.6	0.9	90.3*	-1.7	64.1*	2.7
CCCOc1ccc2cc(C(=O)NCc3ccccc3)c(=O)oc2c1	-15.4	0.7	-9.1	13.3	-8.4	/	/
O=C(Nc1cccc(-c2nc3ccccc3s2)c1)c1cccs1	6.9	18.4	-10.3	81.1*	-17.3	78.3*	6.0
COc1cc(/C=C2\SC(=N)N(c3ccc(F)cc3)C2=O)ccc1O	14.7	-0.1	-8.2	38.4	-10.0	/	/
CCCCn1c(N)c(N(Cc2ccccc2OC)C(=O)c2cc(CC)c(C)s2)c(=O)[nH]c1=O	-23.7	0.4	/	-2.0	-21.4	/	/
O=C(NCc1ccco1)/C(=C\c1ccco1)NC(=O)c1ccco1	-21.9	2.3	-9.8	18.0	-7.0	/	/
CN(C)CCCNc1ccc(-c2nn(C)c(=O)c3ccccc23)cc1[N+](=O)[O-]	-12.3	0.3	-5.2	118.1*	-8.9	30.5	40.3*
Cn1c(=O)[nH]c(=O)c2c1nc(NC1CCCC1)n2Cc1ccccc1	-29.5	0.2	-13.2	1.0	-22.8	/	/
O=C(Nc1cccc(C(=O)O)c1)/C(=C/c1cccc([N+](=O)[O-])c1)NC(=O)c1cccc(Br)c1	-1.5	-1.0	/	51.4	-2.6	/	/
Cc1cc(C)c(NC(=O)C2CCCN2CCOC(=O)c2cccc([N+](=O)[O-])c2)c(C)c1 (configuration not stated)	-6.8	0.9	-4.1	97.5*	-15.4	70.1*	7.6
CC1CN(C(=O)CCC(=O)NCCCN2C(C)CCCC2C)c2ccccc2O1 (configuration not stated)	-8.6	-1.0	-1.2	2.3	-9.8	/	/
COCCNC(=O)C1CCCN(Cc2ccc(C)cc2)CC1 (configuration not stated)	/	1.4	/	/	/	/	/
CCOc1ccc(C(=O)C(C)OC(=O)Cn2c(C)csc2=O)cc1 (configuration not stated)	-11.4	-1.3	/	11.2	-21.0	/	/
COc1ccc(-c2cccc3c2C2CC3CCN2C(=O)OCc2ccccc2)cc1 (configuration not stated)	/	0.2	/	/	/	/	/
CCN1CCc2c(C#N)c(N3CCOCC3)nc(NCCO)c2C1	-1.4	0.8	-0.2	78.5*	1.4	7.0	-0.7
Cn1cccc1C(=O)NC(=O)COC(=O)CNC(=O)c1ccc(Cl)cc1Cl	-8.5	-1.7	7.7	12.0	-11.0	/	/
CC(=O)N1CCN(c2ccc([N+](=O)[O-])cc2)CC1	-9.6	0.0	-3.9	33.0	14.2	/	/
Cc1cc(C)nc(Nc2n[nH]c(-c3cccc4ccccc34)n2)n1	22.2	3.1	-8.9	79.6*	-20.0	60.4*	5.0
CC(C)Oc1ccc(C(=O)Nc2cccc3cccnc23)cc1	19.2	0.5	-9.3	79.3*	-19.9	7.5	-6.8
Cc1ccc2nc3c(cc(C(=O)NCCCn4ccnc4)n3C)c(=O)n2c1	-13.4	-0.5	2.0	80.0*	-17.4	23.2	30.4*

Assay outcomes as filed in PubChem BioAssay.
